Activity calls are given as the source filed them. No cut-off for these calls is given here.

Molecular target in the first assay: not listed separately
As to the kind of experiment: Inhibition of pig pancreatic cholesterol esterase assessed as p-nitrophenylbutyrate hydrolysis after 1 min. Set-up: species or system Sus scrofa. In a few lines:
(§1)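 Porcine pancreatic CEase (0.0125 mU) is pre-incubated for 1 min with varied inhibitor concentrations in 0.1 M sodium phosphate, pH 7.04, with 0.1 M NaCl. PNPB (0.1 mM) is then added and hydrolysis is followed by A405 for 1 min. Compounds are also checked at one fixed top concentration. Each concentration is run in triplicate and averaged.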
Usually IC50 stands for the midpoint of a concentration-inhibition curve. As for `CCOP1(=O)OC(c2ccccc2)=C(Cl)c2ccccc21` (centres undefined), the IC50 turned out to be 12.7 µM.

In the case of `O=P1(O)OC(c2ccccc2)=C(Cl)c2ccc(Cl)cc21`, the IC50 was determined as 14.6 µM.

Turning to `CCCCC1=Cc2ccc(Cl)cc2P(=O)(OCC)O1` (centres undefined), the IC50 was determined as 43.1 µM.

`CCOP1(=O)OC(c2ccc(OC)cc2)=C(I)c2ccc(Cl)cc21` (centres undefined): the IC50 stood at 26.2 µM.

Consider `COc1ccc2c(c1)P(=O)(O)OC(c1ccccc1)=C2Br`, for which the IC50 is 57.4 µM.

As to `CCOP1(=O)OC(c2ccccc2)=Cc2ccccc21` (centres undefined), the IC50 came out at 63.6 µM.

Consider `CCOP1(=O)OC(c2ccccc2)=C(Br)c2ccccc21` (centres undefined), for which the IC50 came out at 18.9 µM.

With `CCOP1(=O)OC(c2ccc(OC)cc2)=C(Br)c2ccc(Cl)cc21` (centres undefined), the IC50 was 47.9 µM.

For `CCOP1(=O)OC(c2ccccc2)=C(Cl)c2ccc(Cl)cc21` (centres undefined), the IC50 turned out to be 34.8 µM.

As for `CCOP1(=O)OC(c2ccccc2)=C(Br)c2ccc(OC)cc21` (centres undefined), the IC50 was determined as 34.4 µM.

On to `O=P1(O)OC(c2ccccc2)=C(Cl)c2ccccc21`, for which the concentration for half-maximal inhibition (IC50) was determined as 1.9 µM.

As to `CCOP1(=O)OC(c2ccccc2)=C(I)c2ccc(Cl)cc21` (centres undefined), the IC50 is 47.9 µM.

For `CCOP1(=O)OC(c2ccc(CC)cc2)=Cc2ccc(Cl)cc21` (centres undefined), the IC50 came out at 40.3 µM.

Turning to `CCOP1(=O)OC(c2ccccc2)=C(I)c2ccc(OC)cc21` (centres undefined), the IC50 stood at 54.5 µM.

With `O=P1(O)OC(c2ccccc2)=C(Br)c2ccccc21`, the IC50 amounted to 14.1 µM.

For `CCOP1(=O)OC(C2CC2)=C(Cl)c2ccc(OC)cc21` (centres undefined), the IC50 was above 150 µM.

Turning to `CCOP1(=O)OC(C2CC2)=C(Cl)c2ccc(Cl)cc21` (centres undefined), the IC50 was above 100 µM.

Regarding `COc1ccc2c(c1)P(=O)(O)OC(c1ccccc1)=C2`, the IC50 was found to be 102 µM.

Consider `CCOP1(=O)OC(c2ccccc2)=C(Br)c2ccc(Cl)cc21` (centres undefined), for which the IC50 was determined as 51.2 µM.

For `CCOP1(=O)OC(c2ccc(CC)cc2)=C(I)c2ccc(Cl)cc21` (centres undefined), the concentration for half-maximal inhibition (IC50) was 4.8 µM.

With `CCCCC1=Cc2ccccc2P(=O)(O)O1`, the IC50 was 62.6 µM.

As for `CCOP1(=O)OC(c2ccc([N+](=O)[O-])cc2)=Cc2ccc(Cl)cc21` (centres undefined), the IC50 is above 100 µM.

`CCOP1(=O)OC(c2ccccc2)=C(Cl)c2ccc(OC)cc21` (centres undefined): the IC50 amounted to 89.6 µM.

On to `CCOP1(=O)OC(c2ccccc2)=C(C#Cc2ccccc2)c2ccccc21` (centres undefined), for which the IC50 was determined as 2.3 µM.

In the case of `CCOP1(=O)OC(c2ccccc2)=Cc2ccc(Cl)cc21` (centres undefined), the IC50 was 56.9 µM.

For `CCOP1(=O)OC(c2ccc(CC)cc2)=C(Br)c2ccc(Cl)cc21` (centres undefined), the IC50 was 6.4 µM.

Take `CCOP1(=O)OC(c2ccc(CC)cc2)=C(C#Cc2ccccc2)c2ccc(Cl)cc21` (centres undefined): the IC50 came to 8.5 µM.

Turning to `CCOP1(=O)OC(c2ccccc2)=Cc2ccc(OC)cc21` (centres undefined), the IC50 was 77.4 µM.

Turning to `CCc1ccc(C2=Cc3ccc(Cl)cc3P(=O)(O)O2)cc1`, the IC50 came out at 58.4 µM.

For the compound `O=P1(O)OC(c2ccccc2)=Cc2ccccc21`, the IC50 was determined as 96.3 µM.

As for `CCOP1(=O)OC(CO)=Cc2ccc(OC)cc21` (centres undefined), the IC50 came to 79.4 µM.

Take `CCOP1(=O)OC(c2ccc(CC)cc2)=C(CC(=O)c2ccccc2)c2ccc(Cl)cc21` (centres undefined): the IC50 is 5.1 µM.

As for `CCOP1(=O)OC(c2ccccc2)=C(I)c2ccccc21` (centres undefined), the IC50 worked out at 30.3 µM.

Take `O=P1(O)OC(c2ccccc2)=Cc2ccc(Cl)cc21`: the IC50 was found to be 38.7 µM.

On to `CCOP1(=O)OC(c2ccc(CC)cc2)=C(Cl)c2ccc(Cl)cc21` (centres undefined), for which the IC50 was 8.9 µM.

For another assay, the species on record is Sus scrofa. As to the kind of experiment: Reversible inhibition of pig pancreatic cholesterol esterase assessed as p-nitrophenylbutyrate hydrolysis after 1 min.
For the compound `O=P1(O)OC(c2ccccc2)=C(Cl)c2ccccc21`, the outcome was Active.

Consider `CCOP1(=O)OC(c2ccc(CC)cc2)=C(I)c2ccc(Cl)cc21` (centres undefined), for which the outcome was Active.

Turning to `CCOP1(=O)OC(c2ccccc2)=C(C#Cc2ccccc2)c2ccccc21` (centres undefined), the outcome was Active.

Molecular target in another assay: not listed separately
The assay is described as follows: Competitive inhibition of pig pancreatic cholesterol esterase assessed as p-nitrophenylbutyrate hydrolysis after 1 min by Lineweaver-Burke plot analysis. Set-up: species or system Sus scrofa. In a few lines: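 For kinetics, CEase (0.0125 mU) is pre-incubated 1 min with inhibitor in sodium phosphate buffer. PNPB is then added at 0.07–0.3 mM and the A405 change is followed for 1 min at each substrate level. Mechanism is assigned from the rate data across substrate and inhibitor concentrations.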
As usually defined, the Ki is a dissociation constant, usually derived from enzyme kinetics or from competition with a known ligand. Turning to `O=P1(O)OC(c2ccccc2)=C(Cl)c2ccccc21`, the Ki came to 1.4 µM.

As for `CCOP1(=O)OC(c2ccc(CC)cc2)=C(I)c2ccc(Cl)cc21` (centres undefined), the Ki was determined as 4.2 µM.

`CCOP1(=O)OC(c2ccccc2)=C(C#Cc2ccccc2)c2ccccc21` (centres undefined): the Ki stood at 1.9 µM.

For the next assay, the species on record is Sus scrofa. As to the kind of experiment: Reversible inhibition of pig pancreatic cholesterol after 6 hrs absence of p-nitrophenylbutyrate. Summed up:
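CEase and excess inhibitor are incubated without substrate in sodium phosphate buffer, pH 7.04, with 5% acetonitrile by volume, at 25 °C for up to 6 h. Samples are checked periodically by TLC.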
In the case of `O=P1(O)OC(c2ccccc2)=C(Cl)c2ccccc21`, the result was inactive.

As for `CCOP1(=O)OC(c2ccc(CC)cc2)=C(I)c2ccc(Cl)cc21` (centres undefined), the outcome was inactive.

Consider `CCOP1(=O)OC(c2ccccc2)=C(C#Cc2ccccc2)c2ccccc21` (centres undefined), for which the outcome was inactive.

Test system in the next assay: not listed separately
As to the kind of experiment: Inhibition of pig pancreatic cholesterol esterase assessed as p-nitrophenylbutyrate hydrolysis at 100 uM after 1 min. Set-up: species or system Sus scrofa. Summed up: as §1
Turning to `CCOP1(=O)OC(C2CC2)=Cc2ccc(Cl)cc21` (centres undefined), the IC50 entry was “Not Active”.

On to `CCOP1(=O)OC(C2CC2)=C(Br)c2ccc(Cl)cc21` (centres undefined), for which the IC50 entry is on record as “Not Active”.

As for `CCCCC1=C(Br)c2ccccc2P(=O)(OCC)O1` (centres undefined), the IC50 entry is on record as “Not Active”.

As for `CCCCC1=Cc2ccccc2P(=O)(OCC)O1` (centres undefined), the IC50 entry is on record as “Not Active”.

Turning to `CCCCC1=C(I)c2ccccc2P(=O)(OCC)O1` (centres undefined), the IC50 result is reported as “Not Active”.

In the case of `CCOP1(=O)OC(C2CC2)=C(I)c2ccc(Cl)cc21` (centres undefined), the IC50 result is reported as “Not Active”.

Consider `CCOP1(=O)OC(C2CC2)=C(Br)c2ccc(OC)cc21` (centres undefined), for which the IC50 result is given as “Not Active”.

On to `CCCCC1=C(Cl)c2ccc(Cl)cc2P(=O)(OCC)O1` (centres undefined), for which the IC50 result is recorded as “Not Active”.

Take `CCCCC1=C(Br)c2ccc(Cl)cc2P(=O)(OCC)O1` (centres undefined): the IC50 entry is “Not Active”.

Turning to `CCCCC1=C(Cl)c2ccccc2P(=O)(OCC)O1` (centres undefined), the IC50 entry is “Not Active”.
